For test [1], the system named is MGC-803. Nature of the test: Antiproliferative activity against human MGC803 cells after 72 hrs by MTT assay. It counts as functional, cell-based. To be noted: MGC-803, 72 h. An outline of the steps: (§1)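 Exponentially growing cells, 4×10^3/well, attached 24 h, then medium replaced with fresh medium holding graded compound concentrations for 72 h. MTT (5 mg/mL stock) added for 4 h, formazan dissolved in DMSO, absorbance at 570 nm; IC50 calculated from dose-response data.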
For orientation: Tetrazolium dyes change colour on reduction, which living cells bring about.

For test [2], the system named is GES1. Nature of the test: Antiproliferative activity against human GES-1 cells after 72 hrs by MTT assay. To be noted: GES1, 72 h. It counts as cell-based. The procedure, abridged:
as §1

Test [3] has as its system ECa-109 cell line. The test can be described thus: Antiproliferative activity against human EC109 cells after 72 hrs by MTT assay. It counts as functional, cell-based. To be noted: ECa-109, 72 h. An outline of the steps:
as §1

For test [4], the system named is PC-3. The test can be described thus: Antiproliferative activity against human PC3 cells after 72 hrs by MTT assay. It counts as functional, cell-based. As to conditions: PC-3, 72 h. An outline of the steps: as §1
Test [5] concerns LNCaP. Nature of the test: Antiproliferative activity against human LNCAP cells after 72 hrs by MTT assay. It counts as functional, cell-based. The procedure, abridged: as §1

pIC50: −log10 of the molar value.

What is called pIC50 is −log10 of the IC50, conventionally taken in molar units. A high value points to a low IC50.

On to `CCOc1cc(-c2ccc(Cl)cc2)cc([C@H]2CC[C@H]3[C@@H]4CC=C5C[C@@H](O)CC[C@]5(C)[C@H]4CC[C@]23C)n1`, for which the pIC50 in test [1] is 4.72; in test [2], less than 4.49; in test [3] it was less than 4.49; in test [4], less than 4.49.

Regarding `CCOc1cc(-c2ccc(Br)cc2)cc([C@H]2CC[C@H]3[C@@H]4CC=C5C[C@@H](O)CC[C@]5(C)[C@H]4CC[C@]23C)n1`, the pIC50 in test [1], in test [2], in test [3] and in test [4] was less than 4.49 each time.

In the case of `CCOc1cc(-c2ccc(F)cc2)cc([C@H]2CC[C@H]3[C@@H]4CC=C5C[C@@H](O)CC[C@]5(C)[C@H]4CC[C@]23C)n1`, the pIC50 in test [1], in test [2], in test [3] and in test [4] was less than 4.49 in each case.

As to `CCOc1cc(-c2ccc(C)cc2)cc([C@H]2CC[C@H]3[C@@H]4CC=C5C[C@@H](O)CC[C@]5(C)[C@H]4CC[C@]23C)n1`, the pIC50 in test [1], in test [2], in test [3] and in test [4] was less than 4.49 in each case.

As for `CCOc1cc(-c2ncccc2Br)cc([C@H]2CC[C@H]3[C@@H]4CC=C5C[C@@H](O)CC[C@]5(C)[C@H]4CC[C@]23C)n1`, the pIC50 in test [1] was 4.59; in test [2] it was less than 4.49; in test [3] it was less than 4.49; in test [4], 4.87.

In the case of `C[C@]12CC[C@H](O)CC1=CC[C@@H]1[C@@H]2CC[C@]2(C)C(c3cccnc3)=CC[C@@H]12` [ABIRATERONE], the pIC50 in test [1] is 5.11; in test [2], 4.88; in test [5] it was 5.48; in test [3] it was less than 4.49; in test [4] it was 5.23.

Consider `CCOc1cc(-c2ccco2)cc([C@H]2CC[C@H]3[C@@H]4CC=C5C[C@@H](O)CC[C@]5(C)[C@H]4CC[C@]23C)n1`, for which the pIC50 is 4.58 in test [1], less than 4.49 in test [2], 4.58 in test [3] and 4.97 in test [4].

Take `CCOc1nc([C@H]2CC[C@H]3[C@@H]4CC=C5C[C@@H](O)CC[C@]5(C)[C@H]4CC[C@]23C)cc(-c2ccc(C)cc2)c1C#N`: the pIC50 in test [1], in test [2], in test [3] and in test [4] was less than 4.49 each time.

As to `CCOc1nc([C@H]2CC[C@H]3[C@@H]4CC=C5C[C@@H](O)CC[C@]5(C)[C@H]4CC[C@]23C)cc(-c2cccc([N+](=O)[O-])c2)c1C#N`, the negative-log IC50 (pIC50) in test [1] was 4.88; in test [2] it was less than 4.49; in test [3], 4.56; in test [4] it was 5.11.

In the case of `CCOc1cc(-c2cccnc2)cc([C@H]2CC[C@H]3[C@@H]4CC=C5C[C@@H](OC(C)=O)CC[C@]5(C)[C@H]4CC[C@]23C)n1`, the pIC50 in test [1] was less than 4.49; in test [2], less than 4.49; in test [5], 4.55; in test [3], less than 4.49; in test [4], 5.16.

Take `CCOc1nc([C@H]2CC[C@H]3[C@@H]4CC=C5C[C@@H](O)CC[C@]5(C)[C@H]4CC[C@]23C)cc(-c2ccc(S(C)(=O)=O)cc2)c1C#N`: the pIC50 in test [1], in test [2], in test [3] and in test [4] was less than 4.49 each time.

As for `CCOc1cc(-c2cccs2)cc([C@H]2CC[C@H]3[C@@H]4CC=C5C[C@@H](O)CC[C@]5(C)[C@H]4CC[C@]23C)n1`, the pIC50 in test [1] was less than 4.49; in test [2], less than 4.49; in test [3] it was 4.76; in test [4], 4.82.

Consider `CCOc1nc([C@H]2CC[C@H]3[C@@H]4CC=C5C[C@@H](O)CC[C@]5(C)[C@H]4CC[C@]23C)cc(-c2ccc(F)cc2)c1C#N`, for which the pIC50 in test [1], in test [2], in test [3] and in test [4] was less than 4.49 each time.

With `CCOc1nc([C@H]2CC[C@H]3[C@@H]4CC=C5C[C@@H](O)CC[C@]5(C)[C@H]4CC[C@]23C)cc(-c2cccnc2)c1C#N`, the pIC50 is 4.83 in test [1]; less than 4.49 in test [2]; 5.29 in test [5]; 5.55 in test [3]; 5.23 in test [4].

In the case of `CCOc1nc([C@H]2CC[C@H]3[C@@H]4CC=C5C[C@@H](O)CC[C@]5(C)[C@H]4CC[C@]23C)cc(-c2ccccc2)c1C#N`, the pIC50 in test [1] was 4.80; in test [2], 5.11; in test [3], 4.88; in test [4] it was 5.36.

On to `CCOc1cc(-c2cccc(Br)c2)cc([C@H]2CC[C@H]3[C@@H]4CC=C5C[C@@H](O)CC[C@]5(C)[C@H]4CC[C@]23C)n1`, for which the pIC50 in test [1] is less than 4.49; in test [2], less than 4.49; in test [3] it was less than 4.49; in test [4] it was 4.66.

For `CCOc1nc([C@H]2CC[C@H]3[C@@H]4CC=C5C[C@@H](O)CC[C@]5(C)[C@H]4CC[C@]23C)cc(-c2cccs2)c1C#N`, the pIC50 is 4.63 in test [1], less than 4.49 in test [2], 5.01 in test [3] and 5.16 in test [4].

As for `CCOc1cc(-c2cc(F)cc(F)c2)cc([C@H]2CC[C@H]3[C@@H]4CC=C5C[C@@H](O)CC[C@]5(C)[C@H]4CC[C@]23C)n1`, the pIC50 in test [1] was less than 4.49; in test [2], less than 4.49; in test [3] it was less than 4.49; in test [4] it was 4.78.

As for `CCOc1nc([C@H]2CC[C@H]3[C@@H]4CC=C5C[C@@H](O)CC[C@]5(C)[C@H]4CC[C@]23C)cc(-c2ccc(Br)cc2)c1C#N`, the pIC50 in test [1] was less than 4.49; in test [2] it was less than 4.49; in test [3] it was less than 4.49; in test [4], 4.86.

Consider `CCOc1cc(-c2ccncc2)cc([C@H]2CC[C@H]3[C@@H]4CC=C5C[C@@H](O)CC[C@]5(C)[C@H]4CC[C@]23C)n1`, for which the pIC50 in test [1] is 5.35; in test [2] it was 4.80; in test [3], 4.78; in test [4], 5.20.

As to `CCOc1nc([C@H]2CC[C@H]3[C@@H]4CC=C5C[C@@H](O)CC[C@]5(C)[C@H]4CC[C@]23C)cc(-c2cc(F)cc(F)c2)c1C#N`, the pIC50 is 4.91 in test [1], less than 4.49 in test [2], 4.70 in test [3] and 5.16 in test [4].

As to `CCOc1cc(-c2ccc(S(C)(=O)=O)cc2)cc([C@H]2CC[C@H]3[C@@H]4CC=C5C[C@@H](O)CC[C@]5(C)[C@H]4CC[C@]23C)n1`, the pIC50 was less than 4.49 in test [1], less than 4.49 in test [2], 4.50 in test [3] and less than 4.49 in test [4].

For the molecule `CCOc1nc([C@H]2CC[C@H]3[C@@H]4CC=C5C[C@@H](O)CC[C@]5(C)[C@H]4CC[C@]23C)cc(-c2ccc(Cl)cc2)c1C#N`, the pIC50 is less than 4.49 in test [1], less than 4.49 in test [2], less than 4.49 in test [3] and 4.98 in test [4].

In the case of `CCOc1cc(-c2ccccc2)cc([C@H]2CC[C@H]3[C@@H]4CC=C5C[C@@H](O)CC[C@]5(C)[C@H]4CC[C@]23C)n1`, the pIC50 in test [1] is less than 4.49; in test [2], less than 4.49; in test [3], less than 4.49; in test [4], 4.51.

Take `CCOc1nc([C@H]2CC[C@H]3[C@@H]4CC=C5C[C@@H](O)CC[C@]5(C)[C@H]4CC[C@]23C)cc(-c2ccsc2)c1C#N`: the pIC50 in test [1] was 4.65; in test [2] it was 4.52; in test [3] it was 4.98; in test [4], 4.91.

On to `CCOc1nc([C@H]2CC[C@H]3[C@@H]4CC=C5C[C@@H](O)CC[C@]5(C)[C@H]4CC[C@]23C)cc(-c2cccc(Br)c2)c1C#N`, for which the pIC50 is 4.55 in test [1], 4.66 in test [2], less than 4.49 in test [3] and 5.03 in test [4].

Consider `CCOc1cc(-c2ccc(C#N)cc2)cc([C@H]2CC[C@H]3[C@@H]4CC=C5C[C@@H](O)CC[C@]5(C)[C@H]4CC[C@]23C)n1`, for which the pIC50 was 4.63 in test [1], less than 4.49 in test [2], less than 4.49 in test [3] and 4.61 in test [4].

Values taken from ChEMBL document CHEMBL4145468, “Synthesis and biological evaluation of new steroidal pyridines as potential anti-prostate cancer agents” (Eur J Med Chem, 2018).
